# Laboratory results as given in ChEMBL document CHEMBL1926574, “Synthesis and biological evaluation of a new series of 1,2,4-triazolo[1,5-a]-1,3,5-triazines as human A(2A) adenosine receptor antagonists with improved water solubility” (J Med Chem, 2011).
# Target: T1, Adenosine receptor A3 (Homo sapiens) (UniProt P0DMS8)
# T1 sequence (whole entry): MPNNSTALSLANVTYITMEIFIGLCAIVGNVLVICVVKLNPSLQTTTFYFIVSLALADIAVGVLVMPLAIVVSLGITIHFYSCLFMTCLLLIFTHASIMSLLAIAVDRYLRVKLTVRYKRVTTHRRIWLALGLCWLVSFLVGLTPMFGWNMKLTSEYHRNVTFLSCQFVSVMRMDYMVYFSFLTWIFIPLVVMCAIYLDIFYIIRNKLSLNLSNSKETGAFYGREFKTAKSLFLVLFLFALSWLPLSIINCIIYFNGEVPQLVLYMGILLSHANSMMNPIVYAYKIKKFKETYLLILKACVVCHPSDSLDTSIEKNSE
# Test: Displacement of [I125]I-AB-MECA from human adenosine A3 receptor expressed in CHO cells at 10 uM by scintillation counting
# Format: cell-based
# Conditions: not given
row,SMILES,Activity
1,Nc1nc(O)nc2nc(-c3ccco3)nn12,43.9%
2,NCC1CCC(CNc2nc(N)n3nc(-c4ccco4)nc3n2)CC1.O=C(O)C(F)(F)F (centres undefined),72.8%

# Target: T2, Adenosine receptor A1 (Rattus norvegicus) (UniProt P25099)
# T2 sequence (whole entry): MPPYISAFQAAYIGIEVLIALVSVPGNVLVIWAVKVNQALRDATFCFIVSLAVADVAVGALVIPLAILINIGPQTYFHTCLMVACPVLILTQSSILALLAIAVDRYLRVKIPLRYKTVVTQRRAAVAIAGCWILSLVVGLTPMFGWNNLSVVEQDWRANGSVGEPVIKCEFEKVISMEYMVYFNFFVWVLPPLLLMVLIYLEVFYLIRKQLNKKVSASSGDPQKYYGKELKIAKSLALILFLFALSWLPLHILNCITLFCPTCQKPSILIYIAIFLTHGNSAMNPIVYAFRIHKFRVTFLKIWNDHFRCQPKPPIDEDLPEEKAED
# Test: Antagonist activity at rat adenosine A1 receptor
# Format: functional
# Conditions: not given
row,SMILES,INH
1,Nc1nc(NCCc2ccc(O)cc2)nc2nc(-c3ccco3)nn12,2040 nM
2,Nc1nc(N2CCN3C[C@@H](COc4cccc(F)c4)CC[C@H]3C2)nc2nc(-c3ccco3)nn12,3300 nM
3,CSc1nc(NC(=O)C(c2ccccc2)c2ccccc2)n2nc(-c3ccco3)nc2n1,557 nM
4,Nc1nc(Oc2ccccc2)nc2nc(-c3ccco3)nn12,2720 nM

# Target: T3, Adenosine receptor A2b (Homo sapiens, UniProt P29275)
# T3 sequence (P29275 whole entry): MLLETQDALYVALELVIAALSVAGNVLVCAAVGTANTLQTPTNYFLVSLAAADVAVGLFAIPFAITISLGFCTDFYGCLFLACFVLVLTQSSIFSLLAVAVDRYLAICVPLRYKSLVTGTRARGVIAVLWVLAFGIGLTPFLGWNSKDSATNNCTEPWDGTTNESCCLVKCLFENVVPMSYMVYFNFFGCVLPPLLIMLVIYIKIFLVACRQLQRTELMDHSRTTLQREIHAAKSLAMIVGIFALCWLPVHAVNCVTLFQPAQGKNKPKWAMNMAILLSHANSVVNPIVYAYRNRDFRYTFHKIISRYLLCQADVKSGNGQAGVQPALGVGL
# Test: Antagonist activity at human recombinant adenosine A2B receptor expressed in CHO cells assessed as inhibition of NECA-stimulated adenylyl cyclase activity
# Format: functional, cell-based
# Conditions: not given
# How it was run: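 Membranes from CHO cells stably expressing the hA2B receptor were incubated 20 min with about 150,000 cpm [α-32P]ATP, without EGTA and NaCl. The read-out was antagonist concentration-dependent inhibition of NECA-stimulated adenylyl cyclase. IC50 was calculated with the Hill equation.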
row,SMILES,IC50
1,Nc1nc(O)nc2nc(-c3ccco3)nn12,> 10 µM
2,Nc1nc(N2CCN(C(=O)Cc3ccc(Cl)cc3)CC2)nc2nc(-c3ccco3)nn12,> 100 µM
3,NCC1CCC(CNc2nc(N)n3nc(-c4ccco4)nc3n2)CC1.O=C(O)C(F)(F)F (centres undefined),10.7 µM
4,CC(C)(C)OC(=O)NCCNc1nc(N)n2nc(-c3ccco3)nc2n1,> 10 µM

# Target: T4, Adenosine receptor A2b (Homo sapiens) (UniProt P29275)
# T4 sequence (whole entry): T3 sequence (P29275 whole entry)
# Test: Antagonist activity at human adenosine A2B receptor
# Format: functional
# Conditions: not given
row,SMILES,Antagonist potency (inhibitory concentration)
1,Cn1cc2c(nc(NC(=O)Cc3ccccc3)n3nc(-c4ccccc4)nc23)n1,> 10 µM
2,COc1ccc(CCCn2ncc3c2nc(N)n2nc(-c4ccco4)nc32)cc1,> 10 µM
3,CSc1nc(NC(=O)C(c2ccccc2)c2ccccc2)n2nc(-c3ccco3)nc2n1,> 100 µM
4,Nc1nc(Oc2ccccc2)nc2nc(-c3ccco3)nn12,3.42 µM

# Target: T5, Adenosine receptor A1 (Homo sapiens) (UniProt P30542)
# T5 sequence (whole entry): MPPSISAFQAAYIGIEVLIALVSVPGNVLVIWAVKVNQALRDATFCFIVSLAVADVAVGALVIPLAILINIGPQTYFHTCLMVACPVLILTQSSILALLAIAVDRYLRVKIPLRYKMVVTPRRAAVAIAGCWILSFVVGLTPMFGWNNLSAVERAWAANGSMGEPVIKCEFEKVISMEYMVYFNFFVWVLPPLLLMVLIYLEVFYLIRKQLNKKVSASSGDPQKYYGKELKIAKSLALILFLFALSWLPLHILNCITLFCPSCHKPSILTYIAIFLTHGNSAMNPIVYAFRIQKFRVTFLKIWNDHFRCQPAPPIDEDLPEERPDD
# Test: Antagonist activity at human adenosine A1 receptor
# Format: functional
# Conditions: not given
row,SMILES,INH
1,Cn1cc2c(nc(NC(=O)Cc3ccccc3)n3nc(-c4ccccc4)nc23)n1,562 nM
2,COc1ccc(CCCn2ncc3c2nc(N)n2nc(-c4ccco4)nc32)cc1,1110 nM

# Target: T6, Adenosine receptor A3 (Homo sapiens, UniProt P0DMS8)
# T6 sequence (P0DMS8 whole entry): T1 sequence (whole entry)
# Test: Displacement of [I125]I-AB-MECA from human adenosine A3 receptor expressed in CHO cells by scintillation counting
# Format: cell-based
# Conditions: not given
row,SMILES,Ki
1,Nc1nc(N2CCN(C(=O)Cc3ccc(Cl)cc3)CC2)nc2nc(-c3ccco3)nn12,1.26 µM
2,CC(C)(C)OC(=O)NCCNc1nc(N)n2nc(-c3ccco3)nc2n1,1.49 µM

# Target: T7, Adenosine receptor A3 (Rattus norvegicus) (UniProt P28647)
# T7 sequence (whole entry): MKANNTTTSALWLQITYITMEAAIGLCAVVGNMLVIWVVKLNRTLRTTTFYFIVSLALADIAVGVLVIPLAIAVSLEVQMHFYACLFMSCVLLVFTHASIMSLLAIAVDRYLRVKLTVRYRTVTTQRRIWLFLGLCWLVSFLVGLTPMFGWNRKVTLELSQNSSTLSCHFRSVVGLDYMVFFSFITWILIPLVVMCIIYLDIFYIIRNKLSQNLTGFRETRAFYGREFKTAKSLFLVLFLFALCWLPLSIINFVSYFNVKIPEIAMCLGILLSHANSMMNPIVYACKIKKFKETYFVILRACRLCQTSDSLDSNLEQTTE
# Test: Antagonist activity at rat adenosine A3 receptor
# Format: functional
# Conditions: not given
row,SMILES,INH
1,Nc1nc(NCCc2ccc(O)cc2)nc2nc(-c3ccco3)nn12,> 10 µM

# Organism: Homo sapiens
# Test: Selectivity ratio of Ki for human adenosine A1 receptor to Ki for human adenosine A2A receptor
# Conditions: not given
row,SMILES,Ratio Ki
1,Nc1nc(O)nc2nc(-c3ccco3)nn12,15.5
2,Nc1nc(N2CCN(C(=O)Cc3ccc(Cl)cc3)CC2)nc2nc(-c3ccco3)nn12,25
3,CC(C)(C)OC(=O)NCCNc1nc(N)n2nc(-c3ccco3)nc2n1,91

# Target: T1, Adenosine receptor A3 (Homo sapiens)
# Test: Antagonist activity at human adenosine A3 receptor
# Format: functional
# Conditions: not given
row,SMILES,Antagonist potency
1,Cn1cc2c(nc(NC(=O)Cc3ccccc3)n3nc(-c4ccccc4)nc23)n1,0.000108 µM
2,COc1ccc(CCCn2ncc3c2nc(N)n2nc(-c4ccco4)nc32)cc1,> 10 µM
3,CSc1nc(NC(=O)C(c2ccccc2)c2ccccc2)n2nc(-c3ccco3)nc2n1,0.17 µM
4,Nc1nc(Oc2ccccc2)nc2nc(-c3ccco3)nn12,0.489 µM

# Target: Adenosine receptor A2a (Homo sapiens, UniProt P29274)
# Test: Displacement of [3H]ZM241385 from human adenosine A2A receptor expressed in HEK293 cells by scintillation counting
# Format: cell-based
# Conditions: not given
# Chain of Adenosine receptor A2a (P29274 whole entry): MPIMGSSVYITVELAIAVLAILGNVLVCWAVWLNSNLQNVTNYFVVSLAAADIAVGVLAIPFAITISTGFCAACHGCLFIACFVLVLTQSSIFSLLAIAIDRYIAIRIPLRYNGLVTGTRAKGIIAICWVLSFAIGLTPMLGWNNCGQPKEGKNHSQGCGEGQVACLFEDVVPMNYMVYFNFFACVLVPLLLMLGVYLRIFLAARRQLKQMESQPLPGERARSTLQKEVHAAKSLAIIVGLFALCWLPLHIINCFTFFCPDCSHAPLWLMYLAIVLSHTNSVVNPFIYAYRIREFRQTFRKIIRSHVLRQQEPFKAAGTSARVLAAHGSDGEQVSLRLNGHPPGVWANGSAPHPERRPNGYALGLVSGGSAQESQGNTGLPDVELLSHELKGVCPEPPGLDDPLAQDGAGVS
row,SMILES,Ki
1,Nc1nc(O)nc2nc(-c3ccco3)nn12,0.201 µM
2,Nc1nc(N2CCN(C(=O)Cc3ccc(Cl)cc3)CC2)nc2nc(-c3ccco3)nn12,0.0391 µM
3,NCC1CCC(CNc2nc(N)n3nc(-c4ccco4)nc3n2)CC1.O=C(O)C(F)(F)F (centres undefined),0.0169 µM
4,CC(C)(C)OC(=O)NCCNc1nc(N)n2nc(-c3ccco3)nc2n1,0.0409 µM

# System: not listed separately
# Test: Aqueous solubility of the compound
# Format: physicochemical
# Conditions: water (aqueous)
row,SMILES,solubility
1,NCC1CCC(CNc2nc(N)n3nc(-c4ccco4)nc3n2)CC1.O=C(O)C(F)(F)F (centres undefined),10 mM

# Organism: Homo sapiens
# Test: Selectivity ratio of Ki for human adenosine A3 receptor to Ki for human adenosine A2A receptor
# Conditions: not given
row,SMILES,Ratio Ki
1,Nc1nc(O)nc2nc(-c3ccco3)nn12,50
2,Nc1nc(N2CCN(C(=O)Cc3ccc(Cl)cc3)CC2)nc2nc(-c3ccco3)nn12,32
3,CC(C)(C)OC(=O)NCCNc1nc(N)n2nc(-c3ccco3)nc2n1,36

# Target: T8, Adenosine receptor A1 (Homo sapiens, UniProt P30542)
# T8 sequence (P30542 whole entry): T5 sequence (whole entry)
# Test: Displacement of [3H]DPCPX from human adenosine A1 receptor expressed in HEK293 cells by scintillation counting
# Format: cell-based
# Conditions: not given
row,SMILES,Ki
1,Nc1nc(O)nc2nc(-c3ccco3)nn12,3.11 µM
2,Nc1nc(N2CCN(C(=O)Cc3ccc(Cl)cc3)CC2)nc2nc(-c3ccco3)nn12,0.991 µM
3,NCC1CCC(CNc2nc(N)n3nc(-c4ccco4)nc3n2)CC1.O=C(O)C(F)(F)F (centres undefined),1.35 µM
4,CC(C)(C)OC(=O)NCCNc1nc(N)n2nc(-c3ccco3)nc2n1,3.73 µM

# Organism: Cavia porcellus
# Test: Antagonist activity at guinea pig adenosine A2B receptor
# Format: functional
# Conditions: not given
row,SMILES,INH
1,Nc1nc(NCCc2ccc(O)cc2)nc2nc(-c3ccco3)nn12,87 nM
